Among the data in ChEMBL document CHEMBL1138238, “Synthesis and evaluation of 3-aryloxymethyl-1,2-dimethylindole-4,7-diones as mechanism-based inhibitors of NAD(P)H:quinone oxidoreductase 1 (NQO1) activity” (J Med Chem, 2007) are IC50 and inhibition values, retold here.

Assay [1] has as its system MIA PaCa-2. The assay is described as follows: Cytotoxicity against human MIA PaCa2 cells after 4 hrs by MTT assay. In kind it is functional, cell-based. The settings on record: MIA PaCa-2, 4 h. For orientation: Tetrazolium dyes change colour on reduction, which living cells bring about.
The target of assay [2] is NAD(P)H dehydrogenase [quinone] 1 (Homo sapiens) (UniProt P15559). The assay is described as follows: Inhibition of human recombinant NQO1 expressed in MIA PaCa2 cells at 5000 to 10000 nM after 1 hrs. In kind it is cell-based. The settings on record: MIA PaCa-2. An outline of the steps:
(§1)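 MIA PaCa-2 cells (1×10^6, plated the day before) exposed to indolequinone (1 nM–10 μM) in complete medium for 1 h. Cells then washed in PBS, scraped into 50 mM K phosphate pH 7.4 with 250 mM sucrose and 5 μM FAD, and sonicated on ice. NQO1 activity in sonicates measured as 0.2 mM NADH-dependent reduction of 40 μM DCPIP, read at 600 nm for 1 min at 32 °C.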

For assay [3], the system named is MIA PaCa-2. The experiment in a line: Cytotoxicity against human MIA PaCa2 cells after 72 hrs by MTT assay. The settings on record: MIA PaCa-2, 72 h. The format is functional, cell-based.
The target in assay [4] is NAD(P)H dehydrogenase [quinone] 1 (Homo sapiens) (UniProt P15559). The experiment in a line: Inhibition of human recombinant NQO1 expressed in MIA PaCa2 cells at 10 to 100 nM after 1 hrs. The format is cell-based. The settings on record: MIA PaCa-2. An outline of the steps: as §1
The target is the same in assay [5]. The experiment in a line: Inhibition of human recombinant NQO1 expressed in MIA PaCa2 cells at <10 nM after 1 hrs. The format is cell-based. The conditions noted are these: MIA PaCa-2. An outline of the steps:
as §1

Sequence of NAD(P)H dehydrogenase [quinone] 1 (Homo sapiens) (P15559 whole entry): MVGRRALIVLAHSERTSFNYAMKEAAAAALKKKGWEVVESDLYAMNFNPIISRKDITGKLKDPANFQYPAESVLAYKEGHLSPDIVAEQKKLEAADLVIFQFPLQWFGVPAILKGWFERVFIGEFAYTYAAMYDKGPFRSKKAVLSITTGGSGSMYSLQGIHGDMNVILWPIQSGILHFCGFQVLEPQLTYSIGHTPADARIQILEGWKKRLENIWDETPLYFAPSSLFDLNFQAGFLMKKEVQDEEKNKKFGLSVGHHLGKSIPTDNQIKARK

For the molecule `COC1=CC(=O)c2c(COc3ccc(C(F)(F)F)cc3)c(C)n(C)c2C1=O`, the values for the IC50 in the assay on MIA PaCa-2 [1] and with MIA PaCa-2 [3] were 0.496 µM and 0.311 µM, respectively. The inhibition in assay [2] is greater than 90%.

Regarding `COC1=CC(=O)c2c(COc3cccnc3)c(C)n(C)c2C1=O`, the results for the IC50 with MIA PaCa-2 [1] and in the assay with MIA PaCa-2 [3] were 2.48 µM and 1.82 µM, respectively.

Consider `COC1=CC(=O)c2c(c(COc3c(F)cc(F)cc3F)c(C)n2C)C1=O`, for which the IC50 in the assay on MIA PaCa-2 [1] turned out to be 0.427 µM; in the assay with MIA PaCa-2 [3] it was 0.086 µM.

Regarding `COC1=CC(=O)c2c(c(COc3cccnc3)c(C)n2C)C1=O`, the IC50 in the assay with MIA PaCa-2 [1] stood at 0.904 µM; with MIA PaCa-2 [3], 0.562 µM. For the same molecule, the inhibition in assay [4] was greater than 90%.

As to `COC1=CC(=O)c2c(COc3ccccn3)c(C)n(C)c2C1=O`, the half-maximal inhibitory concentration (IC50) with MIA PaCa-2 [1] was 9.58 µM; in the assay on MIA PaCa-2 [3], 2.39 µM. Moreover, the inhibition in assay [4] is greater than 90%.

For `COC1=CC(=O)c2c(c(C(C)Oc3ccc([N+](=O)[O-])cc3)c(C)n2C)C1=O` (stereo not given), the IC50 with MIA PaCa-2 [1] stood at 1.83 µM; in the assay with MIA PaCa-2 [3], 1.7 µM.

Regarding `Oc1cccnc1`, the concentration for half-maximal inhibition (IC50) was 56.5 µM in the assay with MIA PaCa-2 [1] and 73.1 µM in the assay on MIA PaCa-2 [3].

Take `Oc1c(F)cc(F)cc1F`: the figures for the IC50 with MIA PaCa-2 [1] and in the assay with MIA PaCa-2 [3] were 36.4 µM and 38.1 µM, respectively.

Turning to `COC1=CC(=O)c2c(COc3ccc([N+](=O)[O-])cc3F)c(C)n(C)c2C1=O`, the values for the IC50 with MIA PaCa-2 [1] and in the assay with MIA PaCa-2 [3] were 0.529 µM and 0.417 µM, respectively. Besides, the inhibition in assay [4] was greater than 90%.

On to `Nc1ccc(O)cc1` [4-AMINOPHENOL], for which the values for the IC50 in the assay with MIA PaCa-2 [1] and in the assay on MIA PaCa-2 [3] were 42 µM and 42.2 µM, respectively.

Consider `COC1=CC(=O)c2c(COc3c(F)cc(F)cc3F)c(C)n(C)c2C1=O`, for which the IC50 in the assay with MIA PaCa-2 [1] was 0.452 µM; in the assay on MIA PaCa-2 [3], 0.212 µM. Moreover, in assay [4], the inhibition was greater than 90%.

Take `COC1=CC(=O)c2c(COc3cccc([N+](=O)[O-])c3)c(C)n(C)c2C1=O`: the IC50 in the assay on MIA PaCa-2 [1] was 0.351 µM; in the assay with MIA PaCa-2 [3] it was 0.257 µM. The inhibition in assay [4] was greater than 90%.

With `COC1=CC(=O)c2c(c(COc3ccccc3)c(C)n2C)C1=O`, the values for the IC50 in the assay on MIA PaCa-2 [1] and in the assay with MIA PaCa-2 [3] were 1.39 µM and 0.962 µM, respectively.

Consider `O=[N+]([O-])c1ccc(O)c([N+](=O)[O-])c1` [2,4-DINITROPHENOL], for which the IC50 came out at 15.9 µM with MIA PaCa-2 [1] and 22.1 µM in the assay with MIA PaCa-2 [3].

In the case of `Oc1ccc(C(F)(F)F)cc1`, the IC50 amounted to 13.1 µM with MIA PaCa-2 [1] and 32.9 µM in the assay on MIA PaCa-2 [3].

Consider `COC1=CC(=O)c2c(COc3ccccc3[N+](=O)[O-])c(C)n(C)c2C1=O`, for which the values for the IC50 in the assay on MIA PaCa-2 [1] and in the assay with MIA PaCa-2 [3] were 0.363 µM and 0.178 µM, respectively. Besides, the inhibition in assay [4] was greater than 90%.

Regarding `Oc1ccccn1`, the half-maximal inhibitory concentration (IC50) with MIA PaCa-2 [1] was determined as 68.1 µM; with MIA PaCa-2 [3], 68.8 µM.

Take `O=[N+]([O-])c1ccc(O)cc1` [P-NITROPHENOL]: the values for the half-inhibitory concentration (IC50) in the assay on MIA PaCa-2 [1] and in the assay on MIA PaCa-2 [3] were 11 µM and 13 µM, respectively.

With `COC1=CC(=O)c2c(c(COc3ccc([N+](=O)[O-])cc3F)c(C)n2C)C1=O`, the IC50 worked out at 4.65 µM with MIA PaCa-2 [1] and 3.56 µM with MIA PaCa-2 [3].

For the molecule `N#Cc1ccc(O)cc1` [4-CYANOPHENOL], the IC50 is 56.8 µM with MIA PaCa-2 [1] and 73.3 µM in the assay with MIA PaCa-2 [3].

With `COC1=CC(=O)c2c(COc3ccc(F)cc3F)c(C)n(C)c2C1=O`, the IC50 in the assay on MIA PaCa-2 [1] is 0.255 µM; in the assay on MIA PaCa-2 [3] it was 0.075 µM. In addition, the inhibition in assay [4] is greater than 90%.

With `O=[N+]([O-])c1cccc(O)c1` [3-NITRO-PHENOL], the half-maximal inhibitory concentration (IC50) with MIA PaCa-2 [1] was 7.13 µM; in the assay on MIA PaCa-2 [3], 13.9 µM.

For `COC1=CC(=O)c2c(c(COc3ccc([N+](=O)[O-])cc3)c(C)n2C)C1=O`, the IC50 stood at 0.629 µM in the assay on MIA PaCa-2 [1] and 0.508 µM with MIA PaCa-2 [3]. Also, in assay [4], the inhibition is greater than 90%.

For the molecule `COC1=CC(=O)c2c(COc3ccncc3)c(C)n(C)c2C1=O`, the IC50 in the assay with MIA PaCa-2 [1] came out at 2.56 µM; in the assay on MIA PaCa-2 [3], 3.27 µM. Also, the inhibition in assay [4] was greater than 90%.

As to `COC1=CC(=O)c2c(COc3ccc(N)cc3)c(C)n(C)c2C1=O`, the 50% inhibitory concentration (IC50) with MIA PaCa-2 [1] is 0.504 µM; in the assay on MIA PaCa-2 [3], 0.16 µM.

On to `Oc1ccccc1` [PHENOL], for which the IC50 was determined as 16.5 µM in the assay on MIA PaCa-2 [1] and 16 µM in the assay with MIA PaCa-2 [3].

Regarding `COC1=CC(=O)c2c(c(COc3ccccc3[N+](=O)[O-])c(C)n2C)C1=O`, the IC50 was found to be 0.345 µM with MIA PaCa-2 [1] and 0.104 µM with MIA PaCa-2 [3].

With `COC1=CC(=O)c2c(COc3ccc(F)cc3)c(C)n(C)c2C1=O`, the IC50 with MIA PaCa-2 [1] was 0.905 µM; with MIA PaCa-2 [3], 0.493 µM. Further, the inhibition in assay [2] was greater than 90%.

Turning to `O=[N+]([O-])c1ccccc1O` [NITROPHENOLATE], the results for the IC50 in the assay with MIA PaCa-2 [1] and with MIA PaCa-2 [3] were 6.08 µM and 16.4 µM, respectively.

As to `Oc1ccc(F)cc1F`, the IC50 in the assay with MIA PaCa-2 [1] came to 14.8 µM; with MIA PaCa-2 [3], 20.8 µM.

For `COC1=CC(=O)c2c(c(COc3cccc([N+](=O)[O-])c3)c(C)n2C)C1=O`, the IC50 in the assay with MIA PaCa-2 [1] came out at 0.352 µM; in the assay with MIA PaCa-2 [3], 0.258 µM. In addition, the inhibition in assay [4] is greater than 90%.

Consider `O=[N+]([O-])c1ccc(O)c(F)c1`, for which the IC50 is 14.3 µM with MIA PaCa-2 [1] and 19.2 µM in the assay on MIA PaCa-2 [3].

As to `COC1=CC(=O)c2c(COc3ccccc3)c(C)n(C)c2C1=O`, the figures for the IC50 with MIA PaCa-2 [1] and in the assay with MIA PaCa-2 [3] were 4.56 µM and 0.409 µM, respectively.

`COC1=CC(=O)c2c(COc3ccc(C#N)cc3)c(C)n(C)c2C1=O`: the IC50 came to 0.463 µM with MIA PaCa-2 [1] and 0.192 µM in the assay on MIA PaCa-2 [3].

`COC1=CC(=O)c2c(c(COc3ccncc3)c(C)n2C)C1=O`: the IC50 in the assay on MIA PaCa-2 [1] was 2.01 µM; in the assay with MIA PaCa-2 [3], 2.17 µM.

For `Oc1ccncc1`, the IC50 in the assay with MIA PaCa-2 [1] was determined as 43.2 µM; with MIA PaCa-2 [3], 17.8 µM.

For the molecule `COC1=CC(=O)c2c(COc3ccc([N+](=O)[O-])cc3)c(C)n(C)c2C1=O`, the IC50 came to 0.638 µM in the assay with MIA PaCa-2 [1] and 0.355 µM in the assay with MIA PaCa-2 [3]. Besides, the inhibition in assay [4] is greater than 90%.

As for `COC1=CC(=O)c2c(c(COc3ccccn3)c(C)n2C)C1=O`, the inhibition in assay [5] was greater than 90%.

With `Oc1ccc(F)cc1`, the IC50 in the assay with MIA PaCa-2 [1] is 12.4 µM; in the assay on MIA PaCa-2 [3], 13.2 µM.

For orientation: IC50 means the point on the concentration scale where inhibition reaches its midpoint. A lower IC50 goes with greater potency. What is called inhibition is the share of the control response that was lost under treatment.
